Bounds are passed on as bounds.

The test system of one series is Plasmodium falciparum. Briefly: Antiplasmodial activity against chloroquine, pyrimethamine and proguanil-resistant Plasmodium falciparum K1 infected in human erythrocytes assessed as reduction in Parasitemia incubated for 72 hrs by SYBR Green I fluorescence-based method. The format is functional, organism-based. To be noted: K1, 72 h. The gist of the method:
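Multidrug-resistant P. falciparum K1 was tested in vitro with a SYBR Green I fluorescence-based read-out. IC50 was calculated from three independent experiments, each run in duplicate, and reported as mean ± SD.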

The next series concerns Leishmania donovani. Briefly: Antileishmanial activity Leishmania donovani MHOM/IN/00/DEVI promastigotes incubated for 72 hrs by MTT assay. The format is functional, organism-based. The gist of the method: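 Promastigotes of strain MHOM/IN/00/DEVI were exposed to compounds alongside amphotericin B and pentamidine reference drugs under identical conditions. IC50 was determined from three independent experiments, each run in duplicate, and reported as mean ± SD.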
For orientation: Tetrazolium dyes change colour on reduction, which living cells bring about.

Series [1] is described as follows: Selectivity index, ratio of CC50 for mouse J774A1 cells to IC50 for Leishmania donovani MHOM/IN/00/DEVI promastigotes. The format is functional, J774.A1. The gist of the method:
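SI was calculated as J774A.1 macrophage CC50 (MTT) divided by L. donovani promastigote IC50. Both inputs were means of three independent experiments run in duplicate.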

Series [2] can be described thus: Cytotoxicity against human HepG2 cells incubated for 72 hrs by MTT assay. The format is cell-based. The gist of the method:
(§1)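 Cytotoxicity was measured by MTT in mouse J774A.1 macrophages and human HepG2 hepatocyte-derived cells, with doxorubicin as the cytotoxic reference. The 50% cytotoxic concentration (CC50) came from three independent experiments in duplicate, reported as mean ± SD.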

Series [3] can be described thus: Selectivity index, ratio of CC50 for human HepG2 cells to IC50 for chloroquine, pyrimethamine and proguanil-resistant Plasmodium falciparum K1. The format is functional. The gist of the method: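 SI = HepG2 CC50 / PfK1 IC50. CC50 was from an MTT assay on human HepG2 cells, and IC50 from the SYBR Green I fluorescence assay on P. falciparum K1. Each assay was three independent experiments in duplicate.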

A short description of series [4]: Cytotoxicity against mouse J774A1 cells incubated for 72 hrs by MTT assay. The format is cell-based, J774.A1. The gist of the method: as §1

For `COc1cc(-c2ccc(C3(C)CC(S(=O)(=O)c4ccc(F)cc4)=C(c4ccc(/C(N)=N\O)cc4)O3)cc2)cc(OC)c1OC` (configuration not stated), the IC50 (as a rule, the concentration at which inhibition is half-maximal) is 5.03 µM in the series with Plasmodium falciparum and more than 25 µM in the series with Leishmania donovani. Further, the results for the “Ratio CC50/IC50” value in series [1] and in series [3] were less than 0.2 and more than 9.9, respectively. Also, the 50% cytotoxic concentration (CC50) (as a rule, the concentration that lowers cell viability or growth by half) at 72 h was more than 50 µM in series [2] and 5.22 µM in series [4].

Regarding `CC1(Cc2ccccc2)CC(S(=O)(=O)c2ccccc2F)=C(c2ccc(/C(N)=N\O)cc2)O1` (configuration not stated), the IC50 in the series on Plasmodium falciparum was more than 10 µM; in the series with Leishmania donovani it was 9.16 µM. The entries for the “Ratio CC50/IC50” value in series [1] and in series [3] were 3.2 and less than 6.2, respectively. In addition, the half-maximal cytotoxic concentration (CC50) at 72 h was 61.7 µM in series [2] and 29.1 µM in series [4].

Take `CC1(c2ccc(Br)cc2)CC(S(=O)(=O)c2ccc(F)cc2)=C(c2ccc(/C(N)=N\O)cc2)O1` (configuration not stated): the half-inhibitory concentration (IC50) with Plasmodium falciparum was more than 10 µM; with Leishmania donovani, 10.8 µM. Further, the “Ratio CC50/IC50” value was 1 in series [1] and less than 1.9 in series [3]. Also, the CC50 at 72 h in series [2] is 19.2 µM; in series [4], 10.5 µM.

Consider `N=C(N)c1ccc(OCCCCCOc2ccc(C(=N)N)cc2)cc1` [PENTAMIDINE], for which, in series [1], the “Ratio CC50/IC50” value was determined as 0.1.

As to `N/C(=N/O)c1ccc(C2=C(S(=O)(=O)c3ccc(F)cc3)CC(c3ccccc3)(c3ccccc3)O2)cc1`, the IC50 came out at 3.9 µM with Plasmodium falciparum and 15.7 µM with Leishmania donovani. The “Ratio CC50/IC50” value in series [1] worked out at 0.7; in series [3], 4.9. Moreover, the results for the CC50 at 72 h in series [2] and in series [4] were 19.2 µM and 10.2 µM, respectively.

As to `CC1(c2ccc(-c3ccccc3C#N)cc2)CC(S(=O)(=O)c2ccc(F)cc2)=C(c2ccc(/C(N)=N\O)cc2)O1` (configuration not stated), the IC50 in the series with Plasmodium falciparum was more than 10 µM; in the series with Leishmania donovani, 21 µM. Also, the “Ratio CC50/IC50” value in series [1] is 0.4; in series [3], less than 5.8. For the same compound, the values for the CC50 at 72 h in series [2] and in series [4] were 58.3 µM and 9.29 µM, respectively.

For the compound `CC1(c2ccc(Cl)cc2)CC(S(=O)(=O)c2ccc(F)cc2)=C(c2ccc(/C(N)=N\O)cc2)O1` (configuration not stated), the IC50 with Plasmodium falciparum is more than 10 µM; in the series on Leishmania donovani, 48.4 µM. Also, the “Ratio CC50/IC50” value in series [1] is on record as 0.7; in series [3], less than 6.1. For the same compound, the CC50 at 72 h was determined as 61.4 µM in series [2] and 31.5 µM in series [4].

On to `CC1(Cc2ccccc2)CC(S(=O)(=O)c2cccc(C(F)(F)F)c2)=C(c2ccc(/C(N)=N\O)cc2)O1` (configuration not stated), for which the values for the half-maximal inhibitory concentration (IC50) in the series on Plasmodium falciparum and in the series with Leishmania donovani were 6.54 µM and 11.9 µM, respectively. Also, the “Ratio CC50/IC50” value is 1.2 in series [1] and 5.1 in series [3]. Further, the half-maximal cytotoxic concentration (CC50) at 72 h in series [2] was found to be 33.4 µM; in series [4] it was 14.5 µM.

As for `CCC1(c2ccccc2OC)CC(S(=O)(=O)c2ccc(F)cc2)=C(c2ccc(/C(N)=N\O)cc2)O1` (configuration not stated), the values for the IC50 with Plasmodium falciparum and in the series on Leishmania donovani were 7.88 µM and 12.4 µM, respectively. The “Ratio CC50/IC50” value in series [1] amounted to 0.8; in series [3] it was 3.4. The CC50 at 72 h in series [2] turned out to be 27 µM; in series [4] it was 9.88 µM.

On to `CC1(c2ccc(-c3ccncc3)cc2)CC(S(=O)(=O)c2ccc(F)cc2)=C(c2ccc(/C(N)=N\O)cc2)O1` (configuration not stated), for which the IC50 in the series on Plasmodium falciparum was found to be 3.2 µM; in the series on Leishmania donovani, 28 µM. In addition, the “Ratio CC50/IC50” value was determined as 0.2 in series [1] and 9.5 in series [3]. The CC50 at 72 h in series [2] came to 30.3 µM; in series [4] it was 6.75 µM.

As for `COc1ccc(C2(c3ccccc3)CC(S(=O)(=O)c3ccc(F)cc3)=C(c3ccc(/C(N)=N\O)cc3)O2)cc1` (configuration not stated), the IC50 is 4.17 µM with Plasmodium falciparum and more than 50 µM in the series on Leishmania donovani. The “Ratio CC50/IC50” value in series [1] is less than 0.2; in series [3] it was 7. Moreover, the cytotoxic concentration (CC50) at 72 h in series [2] amounted to 29.4 µM; in series [4], 11.3 µM.

As to `C[C@H]1c2cccc(O)c2C(=O)C2=C(O)[C@]3(O)C(=O)C(C(N)=O)=C(O)[C@@H](N(C)C)[C@@H]3[C@@H](O)[C@@H]21.O` [DOXYCYCLINE], the “Ratio CC50/IC50” value in series [3] is reported as 4.

For the compound `Cc1ccc(-c2ccc(C3(C)CC(S(=O)(=O)c4ccc(F)cc4)=C(c4ccc(/C(N)=N\O)cc4)O3)cc2)cc1` (configuration not stated), the values for the half-maximal inhibitory concentration (IC50) in the series with Plasmodium falciparum and with Leishmania donovani were more than 10 µM and 11.8 µM, respectively. The “Ratio CC50/IC50” value in series [1] is 0.7; in series [3] it was less than 1.4. Moreover, the CC50 at 72 h came out at 13.7 µM in series [2] and 7.91 µM in series [4].

Regarding `CC1(c2ccccc2)CC(S(=O)(=O)c2ccc(F)cc2)=C(c2ccc(/C(N)=N\O)cc2)O1` (configuration not stated), the half-inhibitory concentration (IC50) in the series on Plasmodium falciparum is more than 10 µM; in the series on Leishmania donovani, more than 50 µM. The “Ratio CC50/IC50” value in series [1] is less than 0.6; in series [3], less than 6.8. Moreover, the figures for the CC50 at 72 h in series [2] and in series [4] were 68.3 µM and 29.7 µM, respectively.

Consider `CC1(Cc2ccccc2)CC(S(=O)(=O)c2ccc(F)cc2F)=C(c2ccc(/C(N)=N\O)cc2)O1` (configuration not stated), for which the results for the IC50 in the series with Plasmodium falciparum and in the series with Leishmania donovani were 8.21 µM and 32.5 µM, respectively. The “Ratio CC50/IC50” value in series [1] is recorded as 1.3; in series [3], 11. Also, the CC50 at 72 h amounted to 90.6 µM in series [2] and 41.5 µM in series [4].

With `CC1(c2ccc(-c3cccc([N+](=O)[O-])c3)cc2)CC(S(=O)(=O)c2ccc(F)cc2)=C(c2ccc(/C(N)=N\O)cc2)O1` (configuration not stated), the IC50 in the series on Plasmodium falciparum came to 5.82 µM; with Leishmania donovani, 14.1 µM. Besides, the “Ratio CC50/IC50” value in series [1] is reported as 0.8; in series [3] it was more than 8.6. Besides, the CC50 at 72 h in series [2] is more than 50 µM; in series [4] it was 11.1 µM.

Consider `CC1(Cc2ccccc2)CC(S(=O)(=O)c2ccccc2C(F)(F)F)=C(c2ccc(/C(N)=N\O)cc2)O1` (configuration not stated), for which the figures for the IC50 in the series on Plasmodium falciparum and in the series with Leishmania donovani were more than 10 µM and 15.5 µM, respectively. In addition, the “Ratio CC50/IC50” value in series [1] is 1.5; in series [3] it was less than 5.7. Also, the values for the CC50 at 72 h in series [2] and in series [4] were 57.5 µM and 23.5 µM, respectively.

In the case of `CC1(Cc2ccccc2)CC(S(=O)(=O)c2cccc(F)c2)=C(c2ccc(/C(N)=N\O)cc2)O1` (configuration not stated), the results for the IC50 in the series on Plasmodium falciparum and with Leishmania donovani were 7.16 µM and 13.1 µM, respectively. Further, the “Ratio CC50/IC50” value in series [1] is listed as 2.2; in series [3] it was 8.3. The CC50 at 72 h in series [2] came out at 59.6 µM; in series [4], 28.3 µM.

As to `CC1(Cc2ccccc2)CC(S(=O)(=O)c2c(F)cccc2F)=C(c2ccc(/C(N)=N\O)cc2)O1` (configuration not stated), the IC50 with Plasmodium falciparum is 2.76 µM; with Leishmania donovani it was 22.1 µM. The entries for the “Ratio CC50/IC50” value in series [1] and in series [3] were 1.2 and 33.2, respectively. Also, the half-maximal cytotoxic concentration (CC50) at 72 h in series [2] came to 91.4 µM; in series [4], 27 µM.

On to `CC1(c2ccc(-c3cccc(/C(N)=N\O)c3)cc2)CC(S(=O)(=O)c2ccc(F)cc2)=C(c2ccc(/C(N)=N\O)cc2)O1` (configuration not stated), for which the results for the half-inhibitory concentration (IC50) in the series on Plasmodium falciparum and in the series on Leishmania donovani were 4.34 µM and more than 50 µM, respectively. For the same compound, the “Ratio CC50/IC50” value in series [1] is recorded as less than 0.2; in series [3], 4.4. Moreover, the CC50 at 72 h in series [2] came to 19 µM; in series [4], 11 µM.

`C[C@@H]1[C@H](O)[C@@H](C)/C=C/C=C/C=C/C=C/C=C/C=C/C=C/[C@H](O[C@@H]2O[C@H](C)[C@@H](O)[C@H](N)[C@@H]2O)C[C@@H]2O[C@](O)(C[C@@H](O)C[C@@H](O)[C@H](O)CC[C@@H](O)C[C@@H](O)CC(=O)O[C@H]1C)C[C@H](O)[C@H]2C(=O)O` [AMPHOTERICIN B] registered a concentration for half-maximal inhibition (IC50) in the series on Leishmania donovani of 0.15 µM. The “Ratio CC50/IC50” value in series [1] was 47.1. The compound also yielded a CC50 at 72 h in series [4] of 6.91 µM.

On to `CC1(c2ccc(-c3ccco3)cc2)CC(S(=O)(=O)c2ccc(F)cc2)=C(c2ccc(/C(N)=N\O)cc2)O1` (configuration not stated), for which the concentration for half-maximal inhibition (IC50) is more than 10 µM in the series on Plasmodium falciparum and more than 25 µM in the series on Leishmania donovani. Further, the “Ratio CC50/IC50” value is on record as less than 0.2 in series [1] and less than 0.7 in series [3]. Further, the half-maximal cytotoxic concentration (CC50) at 72 h in series [2] stood at 7.01 µM; in series [4] it was 4.56 µM.

Turning to `CC1(c2ccc(-c3ccc(/C(N)=N\O)cc3)cc2)CC(S(=O)(=O)c2ccc(F)cc2)=C(c2ccc(/C(N)=N\O)cc2)O1` (configuration not stated), the IC50 with Plasmodium falciparum is 4.93 µM; in the series with Leishmania donovani, more than 50 µM. In addition, the “Ratio CC50/IC50” value is reported as less than 0.08 in series [1] and 3.1 in series [3]. Further, the CC50 at 72 h was 15.3 µM in series [2] and 3.94 µM in series [4].

For `COc1cccc2c1C(=O)c1c(O)c3c(c(O)c1C2=O)C[C@@](O)(C(=O)CO)C[C@@H]3O[C@H]1C[C@H](N)[C@H](O)[C@H](C)O1` [DOXORUBICIN], the half-maximal cytotoxic concentration (CC50) at 72 h came out at 0.02 µM in series [2] and 0.01 µM in series [4].

These data come from ChEMBL document CHEMBL3352504, “New series of monoamidoxime derivatives displaying versatile antiparasitic activity” (Eur J Med Chem, 2014).
